Reference: ChEMBL document CHEMBL1134290, “A novel anti-ischemic ATP-sensitive potassium channel (K(ATP)) opener without vasorelaxation: N-(6-aminobenzopyranyl)-N'-benzyl-N' '-cyanoguanidine analogue” (J Med Chem, 2001)

How the values were obtained:
[1] = species: Rattus norvegicus; experiment: (§1) Reduction rate of LDH release from neuronal cells injured by iron […]; format: functional
Method in brief: (§2)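 Cortical neurons from E17-18 rat embryos, cultured 7-9 days at 37 °C, 5% CO2. Serum lowered to 0.2% in MEM. Pretreated 30 min with compound in DMSO (final ≤0.2%), then FeSO4 at 50 µM final for 24 h. LDH released into medium measured; reduction of LDH release taken relative to control. Four determinations averaged.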

[2] = system: Rattus norvegicus; experiment: Ratio of myocardial infarct zone to area at risk […] in ischemic myocardium damage rat model (Cardioprotective effect) at 0.3 mg/Kg; format: functional
Method in brief: (§3)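 Male Sprague-Dawley rats (350-450 g), pentobarbital 75 mg/kg i.p., ventilated 60/min at 10 mL/kg, 37 °C. Vehicle or compound given via femoral vein over 30 min, with or without glibenclamide or 5-HD. Left coronary occlusion 45 min, reperfusion 90 min. Risk zone marked by Evans blue after reocclusion. LV slices stained with TTC at 37 °C, pH 7.4, 15 min. Infarct area summed, divided by AAR weight; n = 3 or more.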

[3] = species: Rattus norvegicus; experiment: as §1; format: functional, cell-based
[4] = system: Rattus norvegicus; experiment: Ratio of myocardial infarct zone to area at risk (IZ/AAR) in ischemic myocardium damage rat model (Cardioprotective effect) at 0.3 mg/Kg; format: functional; method in brief: as §3
[5] = species: Rattus norvegicus; experiment: Inhibition of methoxamine-contracted rat aorta (Vasorelaxant potency); format: functional
Method in brief: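 Rat aortic rings (Sprague-Dawley, 350-450 g; 3 mm rings, adipose removed) held in oxygenated modified Krebs-Henseleit PSS at 37 °C under 2 g resting tension, stabilised 1 h. Once methoxamine contraction reached a maintained maximum, compound added cumulatively at 1, 3, 10, 30 µM. Relaxation taken as change in maximal methoxamine constriction and plotted as concentration-relaxation curve.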

[6] = species: Rattus norvegicus; experiment: Reduction rate of LDH release from rat neuronal cells injured by iron […]; format: functional; method in brief: as §2
[7] = system: Rattus norvegicus; experiment: Ratio of myocardial infarct zone to area at risk(IZ/AAR)in ischemic myocardium damage rat model (Cardioprotective effect) at 0.1 mg/kg; format: functional; method in brief: as §3
[8] = system: Rattus norvegicus; experiment: Ratio of myocardial infarct zone to area at risk(IZ/AAR)in ischemic myocardium damage rat model (Cardioprotective effect) at 1 mg/kg; Not determined; format: functional; method in brief: as §3
[9] = system: Rattus norvegicus; experiment: Ratio of myocardial infarct zone to area at risk (IZ/AAR) in ischemic myocardium damage rat model (Cardioprotective effect) in the presence of 5-HD (10 mg/kg); format: functional; method in brief: as §3
[10] = system: Rattus norvegicus; experiment: Ratio of myocardial infarct zone to area at risk (IZ/AAR) in ischemic myocardium damage rat model (Cardioprotective effect) in the presence of Gliben 1 mg/kg; format: functional; method in brief: as §3
[11] = system: Rattus norvegicus; experiment: Ratio of myocardial infarct zone to area at risk(IZ/AAR)in ischemic myocardium damage rat model (Cardioprotective effect) at 0.3 mg/kg; Not determined; format: functional; method in brief: as §3
[12] = system: Rattus norvegicus; experiment: Ratio of myocardial infarct zone to area at risk […] in ischemic myocardium damage rat model (Cardioprotective effect) at 1 mg/Kg; format: functional; method in brief: as §3
[13] = system: Rattus norvegicus; experiment: Ratio of myocardial infarct zone to area at risk […] in ischemic myocardium damage rat model (Cardioprotective effect) at 0.1 mg/Kg; format: functional; method in brief: as §3
[14] = system: Rattus norvegicus; experiment: Ratio of myocardial infarct zone to area at risk […] in ischemic myocardium damage rat model (Cardioprotective effect) in the presence of Gliben 1 mg/kg; format: functional; method in brief: as §3
[15] = system: Rattus norvegicus; experiment: Ratio of myocardial infarct zone to area at risk […] in ischemic myocardium damage rat model (Cardioprotective effect) in the presence of 5-HD (10 mg/kg); format: functional; method in brief: as §3

SMILES	inhibition at 30 µM [1] [%]	Effect [2] [%]	Effect [4] [%]	further results
COC(OC)[C@]1(C)Oc2ccc([N+](=O)[O-])cc2[C@@H](N/C(=N/C#N)NCc2ccccc2)[C@@H]1O	37			
COC(OC)[C@@]1(C)Oc2ccc(N)cc2[C@H](/N=C(\NC#N)NCc2ccccc2)[C@H]1O		33	51	IC50 [3]: 9.2 µM
COC(OC)[C@]1(C)Oc2ccc(NC(C)=O)cc2[C@H](/N=C(\NC#N)NCc2ccccc2)[C@@H]1O	25	41	45	
COC(OC)[C@]1(C)Oc2ccc([N+](=O)[O-])cc2[C@@H](/N=C(\NC#N)Nc2ccc(Cl)cc2)[C@@H]1O	61	37	52	IC50 ([5]; Rattus norvegicus, Aorta): 17.5 µM
CC1(C)COC([C@]2(C)Oc3ccc(N)cc3[C@H](/N=C(\NC#N)NCc3ccccc3)[C@@H]2O)OC1	60	42	56	
COC(OC)[C@]1(C)Oc2ccc([N+](=O)[O-])cc2[C@@H](/N=C(\NC#N)Nc2cccc(Cl)c2)[C@@H]1O	70	47	40	IC50 ([5]; Rattus norvegicus, Aorta): 30.5 µM
COc1ccc(N/C(=N/[C@H]2c3cc([N+](=O)[O-])ccc3O[C@@](C)(C(OC)OC)[C@H]2O)NC#N)cc1	45	38	43	
COC(OC)[C@]1(C)Oc2ccc(N)cc2[C@@H](/N=C(\NC#N)NCc2ccccc2)[C@@H]1O		39	46	IC50 [3]: 8 µM
COC(OC)[C@]1(C)Oc2ccc(N)cc2[C@H](/N=C(\NC#N)NCc2ccccc2)[C@H]1O		38	51	IC50 [3]: 4.1 µM
CC1(C)Oc2ccc(C#N)cc2[C@@H](/N=C(\NC#N)Nc2ccc(Cl)cc2)[C@@H]1O		39	39	IC50 ([5]; Rattus norvegicus, Aorta): 3.2 µM; inhibition at 30 µM [6]: 20%
COC(OC)C1(C)Oc2ccc([N+](=O)[O-])cc2C(/N=C(\NC#N)Nc2ccc(Cl)cc2)[C@@H]1O (single isomer, unassigned)	58	46	46	
COC(OC)C1(C)Oc2ccc([N+](=O)[O-])cc2C(/N=C(\NC#N)NCc2ccccc2)[C@@H]1O (single isomer, unassigned)	7	37	49	
CC1(C2OCCO2)Oc2ccc(N)cc2C(/N=C(\NC#N)NCc2ccccc2)[C@@H]1O (single isomer, unassigned)	3.6	32	52	
COC(OC)C1(C)Oc2ccc(NS(C)(=O)=O)cc2C(/N=C(\NC#N)NCc2ccccc2)[C@@H]1O (single isomer, unassigned)	10	35	43	
COc1ccc(CN/C(=N/C2c3cc(N)ccc3OC(C)(C(OC)OC)[C@H]2O)NC#N)cc1 (single isomer, unassigned)		37	42	IC50 [3]: 4.1 µM
COC(OC)C1(C)Oc2ccc(N)cc2C(/N=C(\NC#N)NCc2ccccc2)[C@@H]1O (single isomer, unassigned)		35	37	Effect [7]: 42%; Effect [8]: 34%; Effect [9]: 46%; Effect [10]: 51%; Effect [11]: 37%; IC50 [3]: 2.2 µM; Effect [12]: 35%; Effect [13]: 34%; Effect [14]: 33%; Effect [15]: 35%
COC(OC)C1(C)Oc2ccc([N+](=O)[O-])cc2C(N/C(=N/C#N)NCc2ccccc2)[C@H]1O (single isomer, unassigned)				IC50 ([5]; Rattus norvegicus, Aorta): 7.3 µM
COC(OC)[C@@]1(C)Oc2ccc([N+](=O)[O-])cc2C(N/C(=N/C#N)NCc2ccccc2)[C@H]1O (single isomer, unassigned)		38	49	IC50 [5]: 9.8 µM
